The text below walks through data of ChEMBL document CHEMBL1629542, “Epigallocatechin gallate inactivates clinical isolates of herpes simplex virus” (Antimicrob Agents Chemother, 2008).

The structures appear in SMILES notation. Calls of active or inactive are those of the source. The calls are words filed in the database; no cut-off is given here.

Test [1] concerns Human alphaherpesvirus 1. Nature of the test: Antiviral activity against Human herpesvirus 1 isolate P38 infected in African green monkey vero cells assessed as reduction in viral titer at 100 uM. It is filed as functional, organism-based. Summed up: (§1)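 Laboratory HSV-1 F1 or patient-swab HSV-1 isolates were prepared as clarified Vero supernatants. They were incubated 1 h with a range of EGCG concentrations in RPMI 1640/1% FCS at pH 7.4. Titres were determined on Vero cells by 5-day CPE endpoint (Reed-Muench). IC99 was read graphically as 99% titre drop from untreated; mean ± SD, three experiments.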

Test [2] relates to Human alphaherpesvirus 1. Nature of the test: Antiviral activity against Human herpesvirus 1 F1 infected in African green monkey vero cells assessed as reduction in viral titer. Type of test: functional, organism-based. To be noted: Human alphaherpesvirus 1, F1, Vero. In outline:
as §1

Test [3] has as its system Human alphaherpesvirus 2. Nature of the test: Antiviral activity against Human herpesvirus 2 isolate P12 infected in African green monkey CV1 cells. Type of test: functional, organism-based. The conditions noted are these: Human alphaherpesvirus 2, isolate P12, CV-1. In outline: (§2)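 HSV-2 patient-swab isolates were grown as clarified CV-1 supernatants and incubated 1 h with a range of EGCG concentrations (RPMI 1640/1% FCS, pH 7.4). They were titrated on CV-1 cells from 10-fold dilutions by 5-day CPE at 37°C, with Reed-Muench TCID50. IC99 was derived graphically as 99% reduction from zero-drug titre; mean ± SD, three experiments.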

The test system of test [4] is Human alphaherpesvirus 1. Nature of the test: Antiviral activity against Human herpesvirus 1 isolate P32 infected in African green monkey vero cells assessed as reduction in viral titer at 100 uM. It is filed as functional, organism-based. Summed up:
as §1

In test [5] the test system is Human alphaherpesvirus 1. Nature of the test: Antiviral activity against Human herpesvirus 1 isolate P56 infected in African green monkey vero cells assessed as log reduction in viral titer at 100 uM within 20 mins. Type of test: functional. In outline:
(§3)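 In the time course, HSV-1 clinical isolates (clarified Vero supernatants) were exposed to 100 μM EGCG for varying times up to 60 min. Residual infectivity was then titrated on Vero cells by 5-day CPE endpoint with Reed-Muench calculation. Mean ± SD of three separate experiments.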

Test [6] relates to Human alphaherpesvirus 2. Nature of the test: Antiviral activity against Human herpesvirus 2 isolate P12 infected in African green monkey CV1 cells assessed as log reduction in viral titer at 100 uM within 20 mins. Type of test: functional, CV-1. Summed up:
(§4)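 HSV-2 clinical isolates from clarified CV-1 supernatants were held with 100 μM EGCG for timed intervals, from 10 min onward. Surviving virus was titrated on CV-1 cells by 10-fold dilution and 5-day CPE scoring, with TCID50 by Reed-Muench. Values are mean ± SD, three experiments.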

In test [7] the test system is Human alphaherpesvirus 1. Nature of the test: Antiviral activity against Human herpesvirus 1 F1 infected in African green monkey vero cells assessed as log reduction in viral titer at 100 uM. It is filed as functional. Summed up: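 HSV-1 F1 was grown in Vero cells and the clarified supernatant was incubated with 100 μM EGCG for 60 min at 37°C in RPMI 1640/1% FCS, pH 7.4. Titre was then measured on Vero cells from 10-fold dilutions, three wells per dilution, over 5 days at 37°C by CPE. TCID50 was calculated by Reed-Muench; three separate experiments.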

Test [8] has as its system Human alphaherpesvirus 2. Nature of the test: Antiviral activity against Human herpesvirus 2 isolate P2 infected in African green monkey CV1 cells. Type of test: functional, organism-based. To be noted: Human alphaherpesvirus 2, isolate P2, CV-1. Summed up: as §2
The subject of test [9] is Human alphaherpesvirus 1. Nature of the test: Antiviral activity against Human herpesvirus 1 isolate P15 infected in African green monkey vero cells assessed as reduction in viral titer. Type of test: functional, organism-based. To be noted: Human alphaherpesvirus 1, isolate P15, Vero. Summed up: as §1
For test [10], the system named is Human alphaherpesvirus 1. Nature of the test: Antiviral activity against Human herpesvirus 1 isolate P42 infected in African green monkey vero cells assessed as log reduction in viral titer at 100 uM after 30 mins. It is filed as functional. In outline:
as §3

In test [11] the test system is Human alphaherpesvirus 2. Nature of the test: Antiviral activity against Human herpesvirus 2 strain 333 infected in African green monkey vero cells assessed as log reduction in viral titer at 100 uM after 60 mins. Type of test: functional. In outline: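 Lab strain HSV-2 333 was grown and titrated either in CV-1 cells or in Vero cells. Virus was incubated with 100 μM EGCG for 60 min, then titrated as tenfold dilutions for 5 days at 37°C with CPE scoring. Reed-Muench TCID50 of treated versus control virus gave the titer decrease. Mean of three experiments.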

The subject of test [12] is Human alphaherpesvirus 2. Nature of the test: Antiviral activity against Human herpesvirus 2 isolate P11 infected in African green monkey CV1 cells assessed as log reduction in viral titer at 100 uM within 20 mins. It is filed as functional, CV-1. In outline:
as §4

In test [13] the test system is Human alphaherpesvirus 2. Nature of the test: Antiviral activity against Human herpesvirus 2 isolate P47 infected in African green monkey CV1 cells assessed as log reduction in viral titer at 100 uM within 10 mins. Type of test: functional, CV-1. In outline: (§5)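 Time course: clarified CV-1 supernatant of HSV-2 (clinical isolates or strain 333) was exposed to 100 μM EGCG for increasing times. It was then titrated by tenfold dilution on CV-1 cells, three wells per dilution, for 5 days at 37°C with CPE read-out. Reed-Muench TCID50 was compared with the untreated titer. Mean of three separate experiments.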

The test system of test [14] is Human alphaherpesvirus 1. Nature of the test: Antiviral activity against Human herpesvirus 1 isolate P38 infected in African green monkey vero cells assessed as log reduction in viral titer at 100 uM after 40 to 60 mins. It is filed as functional. Summed up:
as §3

The subject of test [15] is Human alphaherpesvirus 2. Nature of the test: Antiviral activity against Human herpesvirus 2 strain 333 infected in African green monkey CV1 cells assessed as log reduction viral titer at 12.5 ug/ml. It is filed as functional, CV-1. In outline:
(§6)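 HSV-2 (clinical swab isolates or strain 333) was grown in CV-1 cells and used as clarified supernatant. Virus was exposed to graded EGCG for 1 h in RPMI 1640 with 1% FCS, pH 7.4. Tenfold dilutions were titrated on CV-1 cells, three wells each, 5 days at 37°C, scoring CPE. TCID50 was calculated by Reed-Muench. IC99 was read graphically as 99% titer drop from the zero-concentration titer. Mean of three experiments.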

In test [16] the test system is Human alphaherpesvirus 1. Nature of the test: Binding affinity to Envelope glycoprotein D in Human herpesvirus 1 F1 assessed as macromolecular complex formation by SDS-PAGE. In outline: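 Purified HSV-1 gB or gD (500 to 700 μg/ml) was incubated with EGCG (250 μg/ml; 545 μM) in 0.1 M potassium phosphate, pH 7.0, at 35°C for 24 h. Products were denatured at 50°C for 15 min in sample buffer and run on 6.5% SDS-PAGE. Bands were stained with Coomassie blue to detect higher-molecular-weight complexes.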

Test [17] relates to Human alphaherpesvirus 2. Nature of the test: Antiviral activity against Human herpesvirus 2 isolate P27 infected in African green monkey CV1 cells assessed as log reduction in viral titer at 100 uM within 10 mins. Type of test: functional, CV-1. Summed up: as §5
For test [18], the system named is Human alphaherpesvirus 2. Nature of the test: Antiviral activity against Human herpesvirus 2 isolate P11 infected in African green monkey CV1 cells assessed as log reduction in viral titer at 12.5 uM. Type of test: functional, CV-1. In outline:
as §2

Test [19] has as its system Human alphaherpesvirus 1. Nature of the test: Antiviral activity against Human herpesvirus 1 isolate P32 infected in African green monkey vero cells assessed as reduction in viral titer. The conditions noted are these: Human alphaherpesvirus 1, isolate P32, Vero. It is filed as functional, organism-based. In outline: as §1
Test [20] concerns Human alphaherpesvirus 2. Nature of the test: Antiviral activity against Human herpesvirus 2 strain 333 infected in African green monkey CV-1 cells assessed as log reduction in viral titer at 100 uM after 20 mins. It is filed as functional. In outline: as §5
Test [21] concerns Human alphaherpesvirus 1. Nature of the test: Antiviral activity against Human herpesvirus 1 isolate P25 infected in African green monkey vero cells assessed as log reduction in viral titer at 100 uM after 40 to 60 mins. It is filed as functional. In outline: as §3
Test [22] has as its system Human alphaherpesvirus 2. Nature of the test: Antiviral activity against Human herpesvirus 2 isolate P27 infected in African green monkey CV1 cells. It is filed as functional, organism-based. To be noted: Human alphaherpesvirus 2, isolate P27, CV-1. In outline:
as §6

For test [23], the system named is Human alphaherpesvirus 2. Nature of the test: Antiviral activity against Human herpesvirus 2 isolate P12 infected in African green monkey CV1 cells assessed as log reduction in viral titer at 100 uM within 10 mins. It is filed as functional, CV-1. Summed up: as §4
Test [24] relates to Human alphaherpesvirus 2. Nature of the test: Antiviral activity against Human herpesvirus 2 isolate P12 infected in African green monkey CV1 cells assessed as log reduction in viral titer at 12.5 uM. It is filed as functional, CV-1. In outline: as §2

For `O=C(O[C@@H]1Cc2c(O)cc(O)cc2O[C@@H]1c1cc(O)c(O)c(O)c1)c1cc(O)c(O)c(O)c1` [EPIGALOCATECHIN GALLATE], the outcome in test [1], in [4] and in test [16] was Active. For the same compound, the IC99 (usually the point of the concentration-response curve where the effect stands at 99%) came to 72.3 µM in test [2]; 12.5 µM in [3]; 12.3 µM in test [8]; 48.4 µM in [9]; 16 µM in [19]; 12.1 µM in test [22]. Besides, the FC is given as 3 in [5]; 3 in test [6]; “>=3” in test [7]; 2 in test [10]; 4 in test [11]; 3 in test [12]. For the same compound, the FC in test [13] is recorded as 2; in test [14], 3; in test [15] it was 0.56; in test [17], 2; in [18] it was “>=2”; in test [20] it was “>=3”. Moreover, the FC is listed as 3 in [21], 2 in test [23] and “>=2” in test [24].
